Lung fibro prol = blocks proliferation of human lung fibroblasts; LL 47 human lung fibroblast viability, ATP luminescence; hits give low values; viability, % at 10 µM; hit rate 1.1% among 85,000; AID 719;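 active = viability at or below 50% in the single dose screen; inactive = viability above 50%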;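 also: compound exposure lasted 72 h before the ATP readout; 100% = median luminescence of untreated cell-only wells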
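Test system: LL 47 human lung fibroblasts; Quantity: 1,150 cells/well; Buffer or medium: IMEM plus 15% FBS; Dosing: tenfold compound dosing solution, DMSO at 0.1%; Timing: overnight cell rest, 72 h compound treatment at 37 °C; Detection: ATP-based CellTiter-Glo luminescent readout; Read-out basis: viability percentage against median untreated-cell control; Controls: cell-only wells, no compound.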
HUVEC prolif 384 = inhibitors of human endothelial cell proliferation; HUVEC proliferation, CellTiter-Glo luminescence, 72 h; hits give low values; viability, % at 10 µM (by protocol); hit rate 1.1% among 86,000; AID 648;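 active = viability at or below 30%; inactive = viability above 30%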;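 also: 100% = median luminescence of DMSO-only cell control wells on each plate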
H69AR growth 86K = blocks growth of human H69AR lung tumor cells; viability, % at 10 µM; AID 598; H69AR lung tumor viability, ATP luminescence, 72 h; hits give low values; hit rate 6% among 85,000;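 active = viability at or below 40%; inactive = viability above 40%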;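 also: multidrug resistant small cell line overexpressing MRP-1 efflux transporter; 100% = mean luminescence of untreated control wells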
HCT116 bCat-KO = beta-catenin-lacking colon tumor cell growth suppression; HCT116 beta-catenin knockout viability, CellTiter-Glo, 60 h; hits give low values; viability, % at 10 µM; hit rate 1.5% among 140,000;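 active = viability at or under a set limit, the compound median less 4 SD, cut at about 6% in these data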;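 also: 0% = Hyamine 1622 control at 20 µM and 100% = untreated cell control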
HCT116 PTEN-null = suppresses growth of cells with PTEN deletion | HCT116 PTEN-null viability, CellTiter-Glo, 60 h; hits give low values | viability, % at 10 µM | hit rate 1.2% among 140,000 | AID 827;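 active = viability at or below a set limit, 4 SD under the median of all tested compounds, cut at about 3.7% in these data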;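 also: PTEN knockout HCT116 line with beta catenin targeted HCT116 as companion control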
An asterisk follows results filed as active; x = no result given. Shown is part of a subset that was picked to be rich in hits.

SMILES	Lung fibro prol	HUVEC prolif 384	H69AR growth 86K	HCT116 bCat-KO	HCT116 PTEN-null
CCOC(=O)N1CCN(c2nc(N(c3ccccc3)c3ccccc3)nc(-n3ccnc3)n2)CC1	92.0	89.0	21.0*	x	x
Cc1cc(N(C)Cc2ccccc2)nc(-c2ccccc2)n1	80.3	62.9	24.0*	34.0	50.7
NC(=O)c1c(NC(=O)c2cc3ccccc3o2)sc2c1CCC2	82.0	62.1	23.7*	85.2	92.1
O=C(Nc1nccs1)c1cccc(N2C(=O)c3cccc4c([N+](=O)[O-])ccc(c34)C2=O)c1	x	x	x	1.7*	1.5*
O=c1nc(Nc2ccccc2)sc2ccc([N+](=O)[O-])cc12	x	x	x	101.2	94.1
Cn1c(C(C#N)C(=O)c2sc3ccccc3c2Cl)nc2ccccc21 (configuration not stated)	90.2	78.3	17.1*	89.7	83.6
CCCc1nc2ccccc2c(=O)n1NC(=O)c1c(O)c2cccc3c2n(c1=O)CCC3	75.4	97.5	18.4*	67.4	66.2
O=C1c2ccccc2C(=O)c2c1cccc2N1CCOCC1	x	x	x	83.9	67.3
O=C(NCc1cccnc1)c1cccn2c(=O)c3sccc3nc12	x	x	x	99.2	100.0
Cc1ccc2sc(NC(=O)CN3C(=O)c4ccccc4C3=O)nc2c1C	x	x	x	96.8	96.8
COc1ccc(C(=O)N/N=C(\c2ccccc2)c2ccccn2)cc1	x	x	x	4.6*	6.3
Cc1cccc(OCc2nc(-c3ccccn3)n[nH]2)c1	99.7	78.2	33.7*	25.1	36.3
N#CC1=C(N)N(c2ccccc2)C2=C(C(=O)CCC2)C1c1ccsc1 (configuration not stated)	94.3	93.7	26.8*	88.7	86.2
COc1ccccc1NC(=O)Cn1nnc(-c2ccccc2NS(=O)(=O)c2ccccc2)n1	x	x	x	64.9	66.2
Clc1ccc(-c2csc(N3CCSCC3)n2)cc1	x	x	x	101.9	99.4
O=C(CSc1nc2cc(Cl)ccc2s1)NC1CCCc2ccccc21 (configuration not stated)	x	x	x	85.9	86.6
COc1cc2c(cc1OC)C(SC)=NC(C)(C)C2	92.4	84.3	94.5	2.2*	11.5
Cc1ccc(C)c(NC(=O)Cn2nc(C(F)(F)F)cc2C2CC2)c1	x	x	x	5.3*	10.2
CC(C)(C)c1nn(-c2ccccc2)c2[nH]c(=O)c(CNc3ccc4c(c3)OCCO4)cc12	92.0	52.7	101.1	78.9	66.9
Cc1ccc(Cl)cc1N1CCN(Cc2nc3c(c(=O)[nH]c(=O)n3C)n2Cc2ccccc2F)CC1	85.5	42.2	18.8*	x	x
COc1ccc(C2=Nn3c(nnc3C3CCCCC3)SC2)cc1OC	41.1*	81.7	14.5*	60.3	55.0
Cc1cc(NS(=O)(=O)c2ccccc2)c([N+](=O)[O-])cc1C	x	x	x	88.0	90.5
O=C(/C=C/Sc1ccccc1)c1ccc(Cl)cc1	32.8*	48.9	1.6*	10.6	7.8
Cc1ccc(C)c(S(=O)(=O)N2CCCOC2CNC(=O)C(=O)NCCC2=CCCCC2)c1 (configuration not stated)	x	x	x	66.0	69.8
COc1cccc(N(C(=O)CS(=O)CC(=O)Nc2ccc(F)cc2)C(C(=O)NC2CCCCC2)c2cccs2)c1 (configuration not stated)	x	x	x	81.8	83.3
SMILES	Lung fibro prol	HUVEC prolif 384	H69AR growth 86K	HCT116 bCat-KO	HCT116 PTEN-null
N#CC1=C(N)C(C#N)(C#N)C(c2cccnc2)C2CCCC=C12 (configuration not stated)	84.7	71.6	97.4	95.7	91.7
O=C(Nc1ccc(OC(F)(F)F)cc1)Nc1cccc([N+](=O)[O-])c1	x	x	x	2.9*	3.5*
O=C(Cn1cnc2ccc(Cl)cc2c1=O)c1cccs1	x	x	x	31.5	39.0
CCNC(=O)c1cc2c(=O)n3cccc(C)c3nc2n(CCc2ccccc2)c1=N	88.4	75.8	71.5	4.8*	6.0
C=CCn1c(=O)c2c3c(sc2n2c(Nc4ccc(C(=O)OCC)cc4)nnc12)CCCC3	103.7	86.1	38.7*	84.5	78.1
O=C(CSc1nc2c(c(=O)n1-c1ccc(Cl)cc1)SCC2)Nc1nccs1	88.2	78.5	20.2*	67.1	69.3
CCN(CC)CCNC(=O)c1c(O)c2cccc3c2n(c1=O)CCC3	93.5	102.6	30.7*	104.0	103.8
COc1ccc(C(CC(=O)c2ccc(O)cc2)S(=O)(=O)c2ccc(C)cc2)cc1 (configuration not stated)	x	x	x	6.0*	6.9
CCN(CC)S(=O)(=O)c1ccc(N2CCN(S(=O)(=O)c3ccccc3C#N)CC2)nc1	92.4	91.7	38.1*	74.6	79.3
CCCc1nnc2n1N=C(c1ccc(OC)c(OC)c1)CS2	73.2	84.2	78.6	87.0	80.9
CN(C)CCNc1ncnc2c1sc1nc(N3CCOCC3)c3c(c12)CC(C)(C)SC3	16.1*	16.6*	94.0	1.7*	1.8*
CC1CCCCC12NC(=O)N(CC(=O)Nc1ccc(N3CCOCC3)cc1)C2=O (configuration not stated)	x	x	x	93.0	97.8
CCc1nc2ccccc2c(C(=O)OCC(=O)Nc2cccc(S(=O)(=O)N3CCOCC3)c2)c1C	75.5	57.2	22.5*	14.8	14.0
Cc1cccc(Cn2ncc(Cl)c(Cl)c2=O)c1	x	x	x	2.2*	2.2*
O=C(/C=C(\O)c1ccc(Cl)cc1)C(=O)NNC(=O)C(O)(c1ccccc1)c1ccccc1	95.9	73.2	24.0*	93.7	93.5
O=C(Nc1ccc(F)cc1)N(Cc1ccco1)Cc1cc2cc3c(cc2[nH]c1=O)OCO3	94.4	77.0	31.2*	68.3	61.5
CCOc1ccc(NC(=O)CSC2=C(C#N)C(c3ccc4c(c3)OCO4)CC(=O)N2)cc1 (configuration not stated)	96.4	96.0	83.8	84.9	108.8
CCOc1ccccc1NC(=O)c1cc(Cl)ccc1NC(=O)c1ccco1	93.0	50.4	29.5*	49.5	88.1
CC(C)OCCCN1CN(S(=O)(=O)c2cccc(Cl)c2)c2nc3ccccc3nc21	101.8	99.0	83.7	71.8	63.6
COC(CNC(=O)c1cc(C)nn1-c1ccccc1)OC	104.3	103.7	90.8	95.6	95.1
Cc1ccccc1Cn1ccc(NC(=O)c2cnn3c(C(F)(F)F)cc(-c4ccco4)nc23)n1	100.4	75.1	34.0*	58.3	64.6
COc1cccc(C(=O)/C=C/c2ccc(OCC#N)c(OC)c2)c1	x	x	x	3.6*	2.5*
Cc1cc(NC(=O)c2cc(-c3ccncc3)nc3c(C)cccc23)no1	50.2	32.8	23.5*	9.1	15.9
O=C(CS(=O)(=O)c1ccccc1)c1ccc2c(c1)OCCO2	89.9	82.9	89.5	98.5	93.8
CC(OC(=O)CCc1nc2ccccc2c(=O)[nH]1)C(=O)c1ccc(Br)cc1 (configuration not stated)	x	x	x	94.7	91.1
C=CCn1c(C)cc(C(=O)CSc2nnc3c(Cl)cc(Cl)cn23)c1C	100.8	98.3	67.6	98.3	101.3
COc1cc(C(=O)NC(=S)NC(C)C)cc(OC)c1OC	x	x	x	95.0	104.3

From PubChem
